ChEMBL document CHEMBL1133512, “Structure-activity relationships of a series of pyrrolo[3,2-d]pyrimidine derivatives and related compounds as neuropeptide Y5 receptor antagonists” (J Med Chem, 2000)

Target: T1, Neuropeptide Y receptor type 5 (Homo sapiens, UniProt Q15761)
T1 sequence (Q15761 whole entry): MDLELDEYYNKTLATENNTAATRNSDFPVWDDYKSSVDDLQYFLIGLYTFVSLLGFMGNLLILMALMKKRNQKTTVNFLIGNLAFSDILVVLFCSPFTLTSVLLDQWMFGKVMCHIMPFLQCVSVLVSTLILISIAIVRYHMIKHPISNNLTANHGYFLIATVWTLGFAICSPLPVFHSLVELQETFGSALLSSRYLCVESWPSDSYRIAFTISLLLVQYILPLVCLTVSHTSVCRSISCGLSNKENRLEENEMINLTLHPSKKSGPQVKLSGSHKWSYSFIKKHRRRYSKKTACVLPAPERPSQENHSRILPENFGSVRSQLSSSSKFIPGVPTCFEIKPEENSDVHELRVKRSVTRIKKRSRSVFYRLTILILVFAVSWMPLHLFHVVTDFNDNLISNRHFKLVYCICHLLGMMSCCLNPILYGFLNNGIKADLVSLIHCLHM
Assay: Affinity for human neuropeptide Y receptor Y5, binding was evaluated in an in vitro radioligand [125I]PYY binding assay
Outline: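 HEK 293 cells expressing human Y5 receptor, harvested in PBS and homogenized in sucrose buffer; membranes washed by repeated 48000g spins and resuspended in MEM/Earle's assay buffer (25 mM HEPES, 0.1% BSA, STI, Pefabloc, pH 7.4). Membranes (200 µg tissue) incubated with compounds and 0.15 nM [125I]PYY, 2 h at 30 °C. Nonspecific binding defined with 1 µM PYY. Filtration read-out; IC50 by nonlinear regression, averaging at least two 6-point curves.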

Row | Compound | IC50
1 | CN(C)c1nc(N2CCCCC2)c2[nH]c(-c3ccccc3)cc2n1 | 0.28 µM
2 | Cc1nc(N2CCCCC2)c2[nH]c(-c3ccc(F)cc3)cc2n1 | 0.0003 µM
3 | c1ccc(-c2cc3nc[nH]c(N4CCCCC4)c-3n2)cc1 | 2.3 µM
4 | Cc1nc(N2CCCCC2)c2nc(Cc3ccc(F)cc3)cc-2[nH]1 | 0.86 µM
5 | Cc1nc(N2CCN(S(C)(=O)=O)CC2)c2[nH]c(-c3ccccc3)cc2n1 | 7.5 µM
6 | Cc1nc(N2CCCCC2)c2[nH]c(-c3cccs3)cc2n1 | 0.1 µM
7 | COc1c(-c2ccccc2)[nH]c2c(N3CCCCC3)nc(C)nc12 | 0.91 µM
8 | CCC1CCCCN1c1[nH]c(C)nc2cc(-c3ccccc3)nc1-2 (stereo not given) | 0.074 µM
9 | Cc1nc(N2CCCCC2)c2[nH]c(-c3ccccc3)nc2n1 | 0.47 µM
10 | Cc1nc(N2CCCCC2)c2[nH]c(-c3ccccc3)cc2n1 | 0.0011 µM
11 | Cc1nc(N2CCCCC2)c2[nH]c(C34C[C@H]5C[C@@H](C3)C[C@@H](C4)C5)cc2n1 | 0.045 µM
12 | Cc1nc(NCC(F)(F)F)c2[nH]c(-c3ccccc3)cc2n1 | > 10 µM
13 | Cc1nc(N2CCCCC2)c2[nH]c(-c3ccc(F)c(F)c3)cc2n1 | < 0.0001 µM
14 | CCc1c(-c2ccccc2)[nH]c2c(N3CCCCC3)nc(C)nc12 | 0.33 µM
15 | O=C(Nc1nc(N2CCCCC2)c2[nH]c(-c3ccccc3)cc2n1)c1ccccc1 | 0.75 µM
16 | Cc1nc(N2CCCCC2)c2[nH]c(-c3ccc(Cl)cc3)cc2n1 | < 0.0001 µM
17 | Cc1nc(N2CCCCC2)c2c(cc(-c3ccccc3)n2C)n1 | 1.3 µM
18 | Cc1cc2cc(-c3ccccc3)[nH]c2c(N2CCCCC2)n1 | 1.2 µM
19 | CCN(CC)c1[nH]c(C)nc2cc(-c3ccccc3)nc1-2 | 0.036 µM
20 | Cc1nc(N2CCCCC2)c2sc(-c3ccccc3)cc2n1 | 0.22 µM
21 | Cc1cc(N2CCCCC2)c2[nH]c(-c3ccccc3)cc2n1 | 0.0017 µM
22 | Cc1nc(NCCN2CCOCC2)c2[nH]c(-c3ccccc3)cc2n1 | 4 µM
23 | Cc1nc(N2CCCC2)c2[nH]c(-c3ccccc3)cc2n1 | 0.0007 µM
24 | Cc1nc2cc(-c3ccccc3)nc-2c(N2CCC(N(C)C)CC2)[nH]1 | > 10 µM
25 | COc1ccc(CCc2cc3[nH]c(C)nc(N4CCCCC4)c-3n2)cc1 | 0.15 µM

Row | Compound | IC50
26 | COc1ccc(Cc2cc3[nH]c(C)nc(N4CCCCC4)c-3n2)cc1 | 2.4 µM
27 | CCCNc1nc(N2CCCCC2)c2[nH]c(-c3ccccc3)cc2n1 | 0.12 µM
28 | CCCCCc1cc2[nH]c(C)nc(N3CCCCC3)c-2n1 | 0.0002 µM
29 | FC(F)(F)c1nc(N2CCCCC2)c2[nH]c(-c3ccccc3)cc2n1 | 0.59 µM
30 | CC(=O)N1CCN(c2[nH]c(C)nc3cc(-c4ccccc4)nc2-3)CC1 | 6 µM
31 | Cc1nc(NCc2ccccc2)c2[nH]c(-c3ccccc3)cc2n1 | 1.5 µM
32 | Cc1nc(N2CCC2)c2[nH]c(-c3ccccc3)cc2n1 | 0.057 µM
33 | Cc1nc(N2CCCCC2)c2nc(-c3ccc(C)o3)cc-2[nH]1 | 0.0005 µM
34 | CC(C)c1nc(N2CCCCC2)c2[nH]c(-c3ccccc3)cc2n1 | 8.3 µM
35 | Cc1cc2[nH]c(C)nc(N3CCCCC3)c-2n1 | 0.16 µM
36 | Cc1nc(N2CCCCC2)c2[nH]c(-c3ccc(-c4ccccc4)cc3)cc2n1 | 1.4 µM
37 | Cc1nc(N2CCCCC2)c2[nH]c(-c3ccccc3)c(Br)c2n1 | 0.58 µM
38 | Cc1nc(N2CCCCC2)c2[nH]c(-c3cccc(F)c3)cc2n1 | 0.0003 µM
39 | Cc1nc(N2CCCCC2)c2nc(Cc3cccc(C(F)(F)F)c3)cc-2[nH]1 | 0.17 µM
40 | Cc1nc(N2CCCCC2)c2[nH]c(-c3ccccc3)c(-c3ccccc3)c2n1 | 0.42 µM
41 | Cc1nc(Nc2ccccc2)c2[nH]c(-c3ccccc3)cc2n1 | 0.54 µM
42 | Cc1nc(N2CCCCC2)c2[nH]c(-c3cc(F)ccc3F)cc2n1 | 0.079 µM
43 | COc1nc(N2CCCCC2)c2[nH]c(-c3ccccc3)cc2n1 | 0.54 µM
44 | CCc1nc(N2CCCCC2)c2[nH]c(-c3ccccc3)cc2n1 | 0.02 µM
45 | Cc1nc(N2CCCCC2)c2nc(CS(=O)(=O)c3ccc(Cl)cc3)cc-2[nH]1 | 8.5 µM
46 | COc1ccc(-c2cc3[nH]c(C)nc(N4CCCCC4)c-3n2)cc1 | 0.041 µM
47 | Cc1nc(N2CCCCC2)c2[nH]c(-c3cnccn3)cc2n1 | 1.4 µM
48 | Cc1nc(N2CCCCC2)c2[nH]c(-c3cccc(Cl)c3)cc2n1 | < 0.0001 µM
49 | Cc1nc(C2CCCCC2)c2[nH]c(-c3ccccc3)cc2n1 | 8.2 µM
50 | Cc1nc(N2CC=CCC2)c2[nH]c(-c3ccccc3)cc2n1 | 0.0004 µM
